Screens deposited in PubChem BioAssay by several laboratories.
tolC growth inh – blocks growth of E. coli BW25113 tolC mutant; AID 573; 65,000 compounds, 2.2% hits; OD615; growth inhibition, % at 10 µM (by protocol);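 active means growth inhibition at or above a cutoff equal to the mean over every tested compound plus 3 SD, cut at about 60% in these data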;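 further: growth measured after 20 h incubation at 37 °C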
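Test system: E. coli BW25113 ΔtolC::kan bacteria; incubation: 37 °C, 20 h exposure; medium: LB broth supplemented with 50 µg/mL kanamycin; read-out basis: percent growth inhibition; signal: A615 absorbance measurement; compound: 10 µM final, single dose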
Cdc25B block – human M-phase inducer phosphatase 2 inhibition; P30305; recombinant Cdc25B, OMFP fluorescence Ex485/Em525; inhibition, %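 (compounds tested at 10 µM final in the well)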; 65,000 compounds, 0.1% hits; in the data active means inhibition above about 50%
MKP-1 inh – blocks human MKP-1 phosphatase activity; P28562; recombinant MKP-1, OMFP hydrolysis fluorescence; inhibition, %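 (compounds tested at a single concentration somewhere between 10 and 100 µM)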; 65,000 compounds, 0.15% hits;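 active means inhibition above about 50%, limit read from the data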;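 further: 0% = DMSO max control wells and 100% = wells with enzyme stopped by NaOH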
Target sequence (P28562 whole entry, looked up): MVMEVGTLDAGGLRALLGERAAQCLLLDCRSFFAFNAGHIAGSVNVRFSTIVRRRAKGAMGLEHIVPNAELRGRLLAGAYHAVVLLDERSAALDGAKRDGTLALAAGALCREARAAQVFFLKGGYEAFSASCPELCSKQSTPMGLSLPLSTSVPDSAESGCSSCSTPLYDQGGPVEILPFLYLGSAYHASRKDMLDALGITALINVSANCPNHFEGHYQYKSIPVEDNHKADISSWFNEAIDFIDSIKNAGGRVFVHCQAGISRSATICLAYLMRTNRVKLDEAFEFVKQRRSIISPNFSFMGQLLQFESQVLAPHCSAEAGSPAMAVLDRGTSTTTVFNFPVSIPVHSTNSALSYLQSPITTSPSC
E coli RNAP – Escherichia coli RNA polymerase inhibition | AID 559 | inhibition, %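 (tested at 10 µM)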 | 62,000 compounds, 0.2% hits | E. coli RNA polymerase, fluorescence transcription assay | P0A8V2; in the data active means inhibition above about 20%;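 further: 0% = enzyme without compound and 100% = no enzyme blank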
Hsp90 block – displaces geldanamycin probe from tumor Hsp90. P07900. NCI-N417 lysate Hsp90, Cy3B-geldanamycin FP displacement. inhibition, % at 30 µM. 64,000 compounds, 0.35% hits. AID 429;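 active means inhibition above 50%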;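 further: 0% = tracer plus lysate wells and 100% = tracer alone without lysate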
BAP1 inh – blocks human BAP1 ubiquitin-AMC hydrolysis | recombinant BAP1, Ub-AMC hydrolysis fluorescence kinetic; stronger effect = lower value | calls only at 20 µM | 72,000 compounds, 0.48% hits;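 active means activity remaining at or below 50% of control, provided the compound also passes the data quality filters; inactive means the rest, including low values that fail the filters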;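 further: 100% = DMSO wells rate and 0% = substrate alone blank rate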
The depositor's hits bear a star; i = inactive; . = not tested or not shown. Hits are enriched below; roughly 2.9% of the tested compounds scored in any of these assays.

SMILES	tolC growth inh	Cdc25B block	MKP-1 inh	E coli RNAP	Hsp90 block	BAP1 inh
c1coc(CNc2nc(N3CCCCC3)nc3ccccc23)c1	71*	-3	-15	1	0	.
CCn1cc(Br)c(C(=O)Nc2ccc(C(=O)OC(C)C)cc2)n1	67*	-3	-1	6	-6	i
CCCN=C(N)/C(C(=O)OCC)=C(\O)c1ccc(OC)cc1	9	-5	5	2	-3	i
N#Cc1nc(Cc2cccc3ccccc23)oc1NCCCn1ccnc1	61*	-3	-7	-4	-11	i
COc1cccc(N2CC(C(=O)NC3CCCCC3)CC2=O)c1 (stereo not drawn)	-4	0	26	8	-2	i
O=S1(=O)C=C(Sc2nc3cc(Cl)ccc3o2)c2ccccc21	6	-2	1	40*	-4	i
COc1cc2c(C)nc(-c3ccccc3)c(-c3ccccc3)c2cc1OC	.	.	.	.	.	i
Cc1ccc(Cn2ccc(NC(=O)c3cc(CC(C)C)on3)n2)cc1	72*	-3	-9	6	-3	i
CCOc1ccc2nc(NC(=O)C3CCCN(S(=O)(=O)c4cccs4)C3)sc2c1 (stereo not drawn)	63*	-4	2	-1	-1	.
CCOC(=O)c1c(C)oc2ccc(NS(=O)(=O)c3ccc4c5c(cccc35)C(=O)N4)cc12	68*	1	30	10	4	.
O=C(CN1CCN(S(=O)(=O)c2ccc(F)cc2)CC1)Nc1ccc2c(c1)OCCO2	7	-7	-18	-1	-2	i
COC(=O)c1sccc1NC(=O)c1ccc(Cl)s1	72*	-4	-1	3	-1	i
CC1Oc2ccccc2N(CC(=O)c2ccccc2)C1=O (stereo not drawn)	-4	-5	3	11	-2	i
COc1ccc(S(=O)(=O)N2CCN(C(=O)c3ccncc3)CC2)cc1	.	.	.	.	.	i
c1ccc(-c2nc(NCc3ccco3)c3ccccc3n2)nc1	83*	3	-14	7	-14	i
CC1CC(c2ccccc2)n2nc(NC(=O)c3ccco3)nc2N1 (stereo not drawn)	-4	3	24	4	-3	i
CCn1c(C(=O)N2CCCC(C(=O)O)C2)cc2sccc21 (stereo not drawn)	-14	-9	11	4	-2	i
CCc1cccc(C)c1-n1nnnc1C(C)(C)Nc1cccc(C)c1	.	.	.	.	.	i
CCc1oc2ccccc2c1C(=O)CCN1CCCCC1	-5	-12	19	9	-1	i
COc1ccccc1-c1cc(C(=O)NC(C)c2ccccc2)no1 (stereo not drawn)	72*	-1	6	0	-1	i
Cc1cc(=O)c2n(Cc3ccc(Cl)cc3)nc[n+]2[nH]1	-17	3	-2	49*	6	i
O=C(Nc1nnc(-c2ccc(F)cc2)o1)c1ccco1	77*	4	6	5	1	i
Cc1ccsc1C=Nc1ccc(O)cc1	-2	-4	-2	.	13	i
Cc1ccc2[nH]c(-c3cccc(N)c3)cc2c1	20	8	-3	.	-1	i
O=C(Nc1ccc([N+](=O)[O-])cc1Br)c1cccc(C(=O)Nc2ccc([N+](=O)[O-])cc2Br)n1	.	.	.	.	.	i
SMILES	tolC growth inh	Cdc25B block	MKP-1 inh	E coli RNAP	Hsp90 block	BAP1 inh
CC1(C)CC(=O)C=C(NCCN2CCN(C(=O)Nc3ccc(Cl)c(Cl)c3)CC2)C1	61*	-8	11	5	1	i
COc1ccc(-n2nc3ccc(NC(=O)c4ccc(OC)c(OC)c4)cc3n2)cc1	.	.	.	.	.	i
COc1cc(NS(=O)(=O)c2ccc(NC(=O)c3ccccc3I)cc2)nc(OC)n1	.	.	.	.	.	i
CCCOc1ccc(C2NC(=O)NC(C)=C2C(=O)OCCc2ccccc2)cc1 (stereo not drawn)	.	.	.	.	.	i
CCOC(=O)c1c(NC(=O)c2ccc(C)c([N+](=O)[O-])c2)sc(C(=O)Nc2ccccc2F)c1C	.	.	.	.	.	i
O=C(O)/C(=C1/OC(=O)c2ccccc21)c1ccccc1	-14	2	22	5	-1	i
N#Cc1cn(CC(=O)N2CCCC2)c2ccccc12	-9	-17	-1	3	-24	i
COc1ccc(C2(O)CC3CCC(C2)N3c2nc(C)cc(C)c2C#N)cc1 (stereo not drawn)	85*	-2	10	3	-2	i
O=C(Oc1ccc(F)cc1)c1cccc(C(=O)Oc2ccc(F)cc2)n1	.	.	.	.	.	i
CCOC(=O)c1sc(NC(=O)c2ccc(Oc3ccccc3)cc2)nc1C	.	.	.	.	.	i
CCc1nc2ccccc2c(=O)n1NC(=O)c1c(O)c2cccc3c2n(c1=O)CCC3	64*	2	27	1	-3	i
Cn1c(N2CCOCC2)nc2c1c(=O)n(Cc1ccc(Cl)cc1)c(=O)n2C	4	6	-20	17	-4	i
CCOC(=O)c1c(NC(=O)CN(CC)CC)sc2c1CCC2	100*	-5	9	2	-2	i
CCOc1ccc(C(=O)N2CCN(c3cccc(C)c3C)CC2)cc1	82*	-13	3	7	1	i
Cn1c(=O)c(C(=S)NC(=O)C2CC2)c(N)n(Cc2ccccc2)c1=O	86*	-2	2	7	1	i
COc1ccc(-c2cc(C(=O)N3CC4(C)CC3CC(C)(C)C4)no2)cc1OC (stereo not drawn)	71*	-18	37	4	-2	i
O=C(Nc1ccc([N+](=O)[O-])cc1)c1cccc(S(=O)(=O)Nc2ccc(I)cc2)c1	.	.	.	.	.	i
CCOc1ccc(N(CC(=O)Nc2ccc(C)c(C)c2)S(=O)(=O)c2c(C)noc2C)cc1	61*	1	-2	8	-2	i
COc1ccc(Nc2ccc3c(c2)=NC2(CCCCC2)[N+]=3[O-])cc1	53	13	17	2	.	.
N#C/C(=C\C1CC=CCC1)c1nc2ccccc2[nH]1 (stereo not drawn)	64*	-1	-9	.	-3	i
COc1cccc(-c2cc(C(F)(F)F)nc(N3CCC(C)CC3)n2)c1	2	-7	3	5	.	.
CC(=O)c1cc(F)c(N2CCCCC2)cc1C	.	.	.	.	.	i
O=C(N1CCN(c2ccccn2)CC1)N1c2ccccc2Sc2ccccc21	62*	-13	-15	5	-2	i
COc1cccc2cc(C(=O)NC(C)=O)c(=Nc3cccc(C)c3)oc12	.	.	.	.	.	i
CCCN(CCC)CCCNC(=O)c1cc2c(=O)n(C)c3ccccc3c2n1C	3	-11	-5	50*	-2	i
Cc1ccc(-c2nnc(-c3cccc(F)c3)o2)cc1	.	.	.	.	.	i
O=C(Nc1cccc(-c2nnc(-c3ccccc3)o2)c1)c1ccc(Br)o1	84*	-7	33	9	-4	.
